ChEMBL document CHEMBL2440035, “Azetidines and spiro azetidines as novel P2 units in hepatitis C virus NS3 protease inhibitors” (Bioorg Med Chem Lett, 2013)

Experiments:
Prothrombin = Prothrombin (Homo sapiens, UniProt P00734); test: Inhibition of human thrombin
Cathepsin S = Cathepsin S (Homo sapiens, UniProt P25774); test: Inhibition of human cathepsin S
Plasminogen = Plasminogen (Homo sapiens, UniProt P00747); test: Inhibition of human plasmin
[1] = molecular target: T1, Neutrophil elastase (Homo sapiens) (UniProt P08246); test: (§1) Inhibition of human neutrophil elastase
T1 sequence (whole entry): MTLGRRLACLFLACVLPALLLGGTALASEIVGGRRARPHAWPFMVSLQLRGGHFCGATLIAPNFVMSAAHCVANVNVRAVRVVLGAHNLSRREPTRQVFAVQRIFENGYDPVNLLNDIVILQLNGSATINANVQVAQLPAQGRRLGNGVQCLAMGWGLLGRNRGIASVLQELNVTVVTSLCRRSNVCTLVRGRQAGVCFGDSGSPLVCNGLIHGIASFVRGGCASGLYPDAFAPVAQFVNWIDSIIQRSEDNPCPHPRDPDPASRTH

Hepatitis C virus [2] = test: Ratio of EC90 for Hepatitis C virus genotype 1b NS3/4A protease D168A mutant to EC90 Hepatitis C virus genotype 1b wild type NS3/4A protease; parameters: species or system Hepatitis C virus subtype 1b
In short: (§2)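 Genotype 1b NS3 protease enzyme panel: wild type plus resistance mutants A156T, R155K, D168V, V36M, A156S, V170A and D168A. […] Resistance is expressed as the fold increase of each mutant's value over the wild-type value.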

Hepatitis C virus [3] = test: Ratio of EC50 for Hepatitis C virus genotype 1b NS3/4A protease D168A mutant to EC50 Hepatitis C virus genotype 1b wild type NS3/4A protease; parameters: species or system Hepatitis C virus subtype 1b; in short: as §2
Hepatitis C virus [4] = test: Ratio of EC90 for Hepatitis C virus genotype 1b NS3/4A protease V170A mutant to EC90 Hepatitis C virus genotype 1b wild type NS3/4A protease; parameters: species or system Hepatitis C virus subtype 1b; in short: as §2
Hepatitis C virus [5] = test: Ratio of EC50 for Hepatitis C virus genotype 1b NS3/4A protease V170A mutant to EC50 Hepatitis C virus genotype 1b wild type NS3/4A protease; parameters: species or system Hepatitis C virus subtype 1b; in short: as §2
Hepatitis C virus [6] = test: Inhibition of Hepatitis C virus genotype 1b NS3/4A protease V170A mutant; parameters: species or system Hepatitis C virus subtype 1b
In short: (§3)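 Panel of genotype 1b NS3 protease enzymes (wild type and mutants). IC50 and IC90 are averages ± standard error from 2 independent assays. Fold change versus wild type given in parentheses.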

Hepatitis C virus [7] = test: Ratio of EC90 for Hepatitis C virus genotype 1b NS3/4A protease A156S mutant to EC90 Hepatitis C virus genotype 1b wild type NS3/4A protease; parameters: species or system Hepatitis C virus subtype 1b; in short: as §2
Hepatitis C virus [8] = test: Ratio of EC50 for Hepatitis C virus genotype 1b NS3/4A protease A156S mutant to EC50 Hepatitis C virus genotype 1b wild type NS3/4A protease; parameters: species or system Hepatitis C virus subtype 1b; in short: as §2
Hepatitis C virus [9] = test: Inhibition of Hepatitis C virus genotype 1b NS3/4A protease A156S mutant; parameters: species or system Hepatitis C virus subtype 1b; in short: as §3
Hepatitis C virus [10] = test: Ratio of EC90 for Hepatitis C virus genotype 1b NS3/4A protease V36M mutant to EC90 Hepatitis C virus genotype 1b wild type NS3/4A protease; parameters: species or system Hepatitis C virus subtype 1b; in short: as §2
Hepatitis C virus [11] = test: Ratio of EC50 for Hepatitis C virus genotype 1b NS3/4A protease V36M mutant to EC50 Hepatitis C virus genotype 1b wild type NS3/4A protease; parameters: species or system Hepatitis C virus subtype 1b; in short: as §2
Hepatitis C virus [12] = test: Inhibition of Hepatitis C virus genotype 1b NS3/4A protease V36M mutant; parameters: species or system Hepatitis C virus subtype 1b; in short: as §3
Hepatitis C virus [13] = test: Ratio of EC90 for Hepatitis C virus genotype 1b NS3/4A protease D168V mutant to EC90 Hepatitis C virus genotype 1b wild type NS3/4A protease; parameters: species or system Hepatitis C virus subtype 1b; in short: as §2
Hepatitis C virus [14] = test: Ratio of EC50 for Hepatitis C virus genotype 1b NS3/4A protease D168V mutant to EC50 Hepatitis C virus genotype 1b wild type NS3/4A protease; parameters: species or system Hepatitis C virus subtype 1b; in short: as §2
Hepatitis C virus [15] = test: Inhibition of Hepatitis C virus genotype 1b NS3/4A protease D168V mutant; parameters: species or system Hepatitis C virus subtype 1b; in short: as §3
Hepatitis C virus [16] = test: Ratio of EC90 for Hepatitis C virus genotype 1b NS3/4A protease R155K mutant to EC90 Hepatitis C virus genotype 1b wild type NS3/4A protease; parameters: species or system Hepatitis C virus subtype 1b; in short: as §2
Hepatitis C virus [17] = test: Inhibition of Hepatitis C virus genotype 1b NS3/4A protease D168A mutant; parameters: species or system Hepatitis C virus subtype 1b; in short: as §3
Hepatitis C virus [18] = test: Ratio of EC50 for Hepatitis C virus genotype 1b NS3/4A protease R155K mutant to EC50 Hepatitis C virus genotype 1b wild type NS3/4A protease; parameters: species or system Hepatitis C virus subtype 1b; in short: as §2
Hepatitis C virus [19] = test: Inhibition of Hepatitis C virus genotype 1b NS3/4A protease R155K mutant; parameters: species or system Hepatitis C virus subtype 1b; in short: as §3
Hepatitis C virus [20] = test: Ratio of EC90 for Hepatitis C virus genotype 1b NS3/4A protease A156T mutant to EC90 Hepatitis C virus genotype 1b wild type NS3/4A protease; parameters: species or system Hepatitis C virus subtype 1b; in short: as §2
Hepatitis C virus [21] = test: Ratio of EC50 for Hepatitis C virus genotype 1b NS3/4A protease A156T mutant to EC50 Hepatitis C virus genotype 1b wild type NS3/4A protease; parameters: species or system Hepatitis C virus subtype 1b; in short: as §2
Hepatitis C virus [22] = test: Inhibition of Hepatitis C virus genotype 1b NS3/4A protease A156T mutant; parameters: species or system Hepatitis C virus subtype 1b; in short: as §3
Hepatitis C virus [23] = test: Inhibition of Hepatitis C virus genotype 1b wild type NS3/4A protease; parameters: species or system Hepatitis C virus subtype 1b; in short: as §3
Huh-7 = test: Cytotoxicity against human HuH7 cells; type: cell-based
In short: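 Huh7 cytotoxicity measured together with the replicon antiviral assay, by extraction and amplification of ribosomal RNA. Each concentration run in triplicate and reported as mean.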

Hepatitis C virus [24] = test: Antiviral activity against Hepatitis C virus infected in human HuH7 cells assessed as viral RNA replication; type: functional, organism-based, Hepacivirus hominis; details: Huh-7
In short: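 Subgenomic HCV replicon in Huh7 cells; inhibition of HCV RNA replication measured by extraction and amplification of HCV RNA. Each concentration run in triplicate and reported as mean; EC50 derived.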

Neutrophil elastase = molecular target: T2, Neutrophil elastase (Homo sapiens, UniProt P08246); test: as §1
T2 sequence (P08246 whole entry): T1 sequence (whole entry)

Chain of Plasminogen (P00747 97-580 limits assumed): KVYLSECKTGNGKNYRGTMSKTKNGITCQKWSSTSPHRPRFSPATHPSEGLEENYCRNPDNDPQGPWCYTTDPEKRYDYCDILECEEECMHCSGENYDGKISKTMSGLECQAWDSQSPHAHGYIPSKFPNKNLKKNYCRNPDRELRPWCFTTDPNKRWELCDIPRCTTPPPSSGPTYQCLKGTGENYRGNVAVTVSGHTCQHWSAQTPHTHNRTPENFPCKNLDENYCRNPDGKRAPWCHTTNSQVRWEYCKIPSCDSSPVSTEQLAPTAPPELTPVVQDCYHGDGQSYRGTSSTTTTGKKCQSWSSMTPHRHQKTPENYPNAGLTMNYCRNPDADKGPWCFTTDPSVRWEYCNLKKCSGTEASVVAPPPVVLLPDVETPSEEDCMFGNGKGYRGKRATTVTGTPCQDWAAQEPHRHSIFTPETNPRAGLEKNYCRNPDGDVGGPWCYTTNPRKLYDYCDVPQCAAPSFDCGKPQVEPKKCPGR
Chain of Plasminogen (P00747 581-810 limits assumed): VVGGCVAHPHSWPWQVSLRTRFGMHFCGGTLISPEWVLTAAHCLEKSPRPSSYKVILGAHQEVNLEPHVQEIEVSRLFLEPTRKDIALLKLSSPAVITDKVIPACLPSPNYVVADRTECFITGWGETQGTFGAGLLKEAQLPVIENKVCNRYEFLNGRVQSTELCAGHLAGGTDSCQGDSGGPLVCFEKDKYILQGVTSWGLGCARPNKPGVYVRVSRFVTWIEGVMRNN

| Structure (SMILES) | IC50 (Prothrombin) [nM] | IC90 (Prothrombin) [nM] | IC50 (Cathepsin S) [nM] | IC90 (Cathepsin S) [nM] | IC50 (Plasminogen) [nM] | IC90 [1] [nM] | Ratio (Hepatitis C virus [2]) | Ratio EC50 (Hepatitis C virus [3]) | Ratio (Hepatitis C virus [4]) | Ratio EC50 (Hepatitis C virus [5]) | EC50 (Hepatitis C virus [6]) [nM] | EC90 (Hepatitis C virus [6]) [nM] | Ratio (Hepatitis C virus [7]) | EC50 (Hepatitis C virus [9]) [nM] | EC90 (Hepatitis C virus [9]) [nM] | Ratio (Hepatitis C virus [10]) | Ratio EC50 (Hepatitis C virus [11]) | EC50 (Hepatitis C virus [12]) [nM] | EC90 (Hepatitis C virus [12]) [nM] | Ratio (Hepatitis C virus [13]) | other results |
| --- | --- | --- | --- | --- | --- | --- | --- | --- | --- | --- | --- | --- | --- | --- | --- | --- | --- | --- | --- | --- | --- |
| CCC[C@H](NC(=O)[C@@H]1[C@H]2CCC[C@H]2CN1C(=O)[C@@H](NC(=O)[C@@H](NC(=O)c1cnccn1)C1CCCCC1)C(C)(C)C)C(=O)C(=O)NC1CC1 | < 1000 | < 1000 | > 100000 | > 100000 | 8700 | > 100000 | 0.9 | 1 | 1.9 | 3.3 | 200 | 1500 | 66 | 2200 | 52000 | 6.5 | 8.5 | 510 | 5100 | 0.9 | Ratio EC50 (Hepatitis C virus [8]): 37; Ratio EC50 (Hepatitis C virus [14]): 1.3; EC50 (Hepatitis C virus [15]): 80 nM; EC90 (Hepatitis C virus [15]): 740 nM; Ratio (Hepatitis C virus [16]): 11; EC50 (Hepatitis C virus [17]): 580 nM; EC90 (Hepatitis C virus [17]): 690 nM; Ratio EC50 (Hepatitis C virus [18]): 13; EC50 (Hepatitis C virus [19]): 800 nM; EC90 (Hepatitis C virus [19]): 8300 nM; Ratio (Hepatitis C virus [20]): >130; Ratio EC50 (Hepatitis C virus [21]): 780; EC50 (Hepatitis C virus [22]): 46000 nM; EC90 (Hepatitis C virus [22]): > 100000 nM; EC50 (Hepatitis C virus [23]): 60 nM; EC90 (Hepatitis C virus [23]): 780 nM; CC50 (Huh-7): > 10000 nM; EC50 (Hepatitis C virus [24]): 400 nM; EC90 (Hepatitis C virus [24]): 900 nM |
| CC[C@@H]1C[C@]1(NC(=O)[C@@H]1C[C@@H]2CN1C(=O)[C@H](C(C)(C)C)NC(=O)OCC(C)(C)CCCCc1cccc3c1CN(C3)C(=O)O2)C(=O)NS(=O)(=O)C1CC1 | > 100000 | > 100000 | 78000 | > 100000 | > 100000 | > 100000 | 840 | 390 | 0.8 | 0.7 | 4.6 | 10 | 1.3 | < 1 | 17 | 7.8 | 7.2 | 45 | 100 | >77 | IC90 (Plasminogen): > 100000 nM; IC50 (Neutrophil elastase): > 100000 nM; EC50 (Hepatitis C virus [15]): > 1000 nM; EC90 (Hepatitis C virus [15]): > 1000 nM; EC50 (Hepatitis C virus [17]): 2400 nM; EC90 (Hepatitis C virus [17]): 11000 nM; EC50 (Hepatitis C virus [19]): > 1000 nM; EC90 (Hepatitis C virus [19]): > 1000 nM; Ratio (Hepatitis C virus [20]): >77; Ratio EC50 (Hepatitis C virus [21]): 150; EC50 (Hepatitis C virus [22]): 910 nM; EC90 (Hepatitis C virus [22]): > 1000 nM; EC50 (Hepatitis C virus [23]): 6.2 nM; EC90 (Hepatitis C virus [23]): 13 nM |
